Only some compounds are listed: those with a hit (about 1.9% of all), similar ones and a draw of the others.
NadD block = inhibitors of Staphylococcus aureus NadD; purified NadD enzyme, colorimetric absorbance read-out; inhibition, % at 20 µM; 360,000 compounds, 0.78% hits; AID 602399; in the data active = inhibition above about 26%
Rpn11 block = inhibitors of human proteasome Rpn11; O00487; human 26S proteasome, Ub4-pepOG fluorescence polarization; 20S core pre-blocked with epoxomicin; inhibition, % at 20 µM; 360,000 compounds, 0.59% hits;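 active = inhibition at 20 µM, scaled to each plate's controls, above about 33%, limit read from the data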
Target sequence (O00487 whole entry, looked up): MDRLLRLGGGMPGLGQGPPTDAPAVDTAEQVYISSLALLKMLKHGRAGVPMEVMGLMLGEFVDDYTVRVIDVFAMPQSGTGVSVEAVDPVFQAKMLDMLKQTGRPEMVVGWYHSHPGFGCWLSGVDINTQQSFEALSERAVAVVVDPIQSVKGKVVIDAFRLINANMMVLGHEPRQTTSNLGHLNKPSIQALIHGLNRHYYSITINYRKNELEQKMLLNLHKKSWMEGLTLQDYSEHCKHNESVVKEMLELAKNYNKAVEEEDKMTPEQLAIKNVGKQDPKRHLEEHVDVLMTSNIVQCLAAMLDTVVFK
Rin1-Abl PPI inh = blocks binding of human Rin1 to Abl; TR-FRET Rin1/Abl binding, biochemical; inhibition, % at 7.35 µM; 360,000 compounds, 0.4% hits; in the data active = inhibition above about 5%, passing the limit was not always enough
Xi reactivation = X-chromosome reactivation activator | XiGFP mouse fibroblasts, % GFP-positive cells imaging, 3 d; cells co-treated with 5-aza-dC sensitizer; scaled so ellipticine positive control = 100% | 360,000 compounds, 0.055% hits | activation, % at 7.58 µM;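 active = mean normalized replicate activation at least 10% and every replicate at or above 10%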;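 also: 0% = median of on-plate neutral control wells and 100% = ellipticine 6 µM median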
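material = 68-5-11 XiGFP fibroblast line | medium = DMEM plus 5-aza-dC sensitizer | schedule = 3 days compound exposure | benchmarks = positive control ellipticine, 6 µM final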
ABHD5 PLIN5 PPI = blocks binding of human ABHD5 to perilipin-5; inhibition, % at 4 µM; AID 602281; Split G. princeps luciferase complementation, luminescence, 4 h; Q00G26+Q8WTS1; 360,000 compounds, 0.78% hits;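 active = inhibition above the mean inhibition across every tested compound plus 3 SD, cut at about 22% in these data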;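 also: 0% = DMSO only wells and the 100% control is not disclosed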
ABHD5 PLIN5 conf = ABHD5-PLIN5 interaction inhibition, confirmed | shares compounds with ABHD5 PLIN5 PPI | biochemical ABHD5-PLIN5 interaction, luminescence | inhibition, % at 4 µM | 2,200 compounds, 67% hits | AID 651612; in the data active = inhibition above about 23%;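 also: 0% = DMSO vehicle wells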
HNF4 split-luc = counter-screen for ABHD5-PLIN5 inhibitors: HNF4 split-luciferase; shares compounds with ABHD5 PLIN5 PPI; HNF4 dimerization, luminescence, biochemical; inhibition, % at 4 µM; 2,200 compounds, 77% hits;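 active = mean inhibition across replicate wells exceeding the computed hit threshold, cut at about 13% in these data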;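 also: light from luciferase halves that rejoin when HNF4 fusion proteins dimerize; 0% = DMSO only wells and the 100% control is not given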
* marks the source's active call; other numbers are inactive results; x = no result shown.

SMILES	NadD block	Rpn11 block	Rin1-Abl PPI inh	Xi reactivation	ABHD5 PLIN5 PPI	ABHD5 PLIN5 conf	HNF4 split-luc
CCNC(=O)COc1ccc(/C=C2\COc3ccccc3C2=O)cc1OC	-3	-8	-2	0	56*	81*	81*
Cc1cccc(C(P(=O)(c2ccccc2)c2ccccc2)P(=O)(c2ccccc2)c2ccccc2)n1	0	-1	-1	0	0	x	x
O=C(NC1CCCCC1)C(c1cccc2ccccc12)n1c(=O)c(-c2ccco2)nc2ccccc21 (stereo unspecified)	x	x	x	0	87*	85*	9
Cc1c(C(=O)OCC(C)C)[nH]c2c1C(=O)CC(c1ccco1)C2 (stereo unspecified)	6	11	-1	2	28*	6	8
COc1ccc(C)cc1-n1nnnc1SC/C(O)=C(\C#N)c1nc2ccccc2[nH]1	6	18	-2	x	-5	x	x
CCOc1cc(C(c2c(O)nc(SC)[nH]c2=O)c2c(O)nc(SC)[nH]c2=O)ccc1O	1	-39	3	0	32*	89*	77*
COc1ccc(N/N=C(\C#N)C(=N)SCc2ccccc2)cc1	-1	7	3	0	39*	38*	37*
COc1cc(CNc2ccc3c(c2)CCC3)cc(OC)c1O	-3	9	-1	x	39*	57*	89*
COc1cc(OC)c(OC)cc1/C=C1\CCC/C(=C\c2cc(OC)c(OC)cc2OC)C1=O	-8	x	-2	0	7	x	x
O=C(O)CCCN1C(=O)/C(=C/c2cn(-c3ccccc3)nc2-c2cccs2)SC1=S	34*	19	3	0	37*	7	9
O=C(COC(=O)C1CC1)NCCc1ccc(Cl)cc1	-1	-4	-1	0	-4	x	x
COc1cccc(C2CC(c3ccccc3Cl)Nc3nc(N)nn32)c1 (stereo unspecified)	4	1	5	x	23*	7	2
CC(C)N(C(C)C)S(=O)(=O)c1ccc(N2CCc3ccccc3C2)nc1	-5	5	3	0	39*	30*	26*
Cc1cc(C)nc(Nc2nc3ccccc3s2)n1	-1	-6	-5	0	2	x	x
C[C@@H]1CCCCO[C@@H](CN(C)C(=O)Nc2ccc3c(c2)OCO3)[C@H](C)CN([C@H](C)CO)C(=O)c2cc(NC(=O)c3ccncc3)ccc2O1	x	x	x	0	x	x	x
O=S(=O)(c1ccc(F)cc1)N1CN(Cc2ccco2)c2nc3ccccc3nc21	16	-11	0	x	24*	28*	23*
COc1ccc(CCNC(=O)c2ccc(OC)c(OC)c2)cc1OC	-1	-8	-4	0	2	x	x
Cn1cnc([N+](=O)[O-])c1S(=O)(=O)Nc1ccccc1	1	-3	-1	0	21	x	x
Cc1ccc(S(=O)(=O)Nc2cccc3c2O[C@@H](CN(C)C(=O)NC2CCCCC2)[C@H](C)CN([C@H](C)CO)C3=O)cc1	x	x	x	-1	x	x	x
CC(C)[C@H](NS(=O)(=O)c1ccccc1)C(=O)OCC(=O)N1N=C(c2ccc(Cl)cc2)CC1c1ccco1 (stereo partly specified)	29	34	0	0	24*	48*	56*
Cc1cccnc1NC(=O)CCc1nnc2ccc(NCc3ccco3)nn12	-8	-9	1	0	32*	11	6
CN1C(=S)N(c2cccnc2)C(=O)/C1=C\c1ccc(N(C)C)cc1	-1	x	-9	2	2	x	x
Cc1ccc(N2C(=O)c3ccccc3C2=O)cc1	1	-1	0	0	-3	x	x
Cc1cccc(-n2cnc3c(c2=O)c2nc4ccccc4nc2n3Cc2ccco2)c1	11	7	1	x	30*	47*	70*
COc1ccc2c3c([nH]c2c1)[C@@H](CO)N(C(=O)NC(C)C)CC31CN(Cc2ccccc2)C1	x	x	x	1	x	x	x
SMILES	NadD block	Rpn11 block	Rin1-Abl PPI inh	Xi reactivation	ABHD5 PLIN5 PPI	ABHD5 PLIN5 conf	HNF4 split-luc
O=C(C[n+]1ccc2ccccc2c1)c1ccc2ccc3ccccc3c2c1	10	x	x	0	28*	10	4
Cc1ccc(/C=C/C(=O)NCCc2cccc(Cl)c2)o1	-3	12	-2	0	40*	68*	79*
O=C(C(Br)=Cc1ccccc1)c1ccccc1	-2	2	3	0	51*	83*	98*
CC1CC(NC(=O)c2c(O)nc3ccccn3c2=O)CC(C)(C)C1 (stereo unspecified)	-1	-5	-3	0	-11	x	x
O=C(O)c1cccc(-n2cccc2/C=C2/NC(=O)N(c3cccc(Cl)c3)C2=O)c1	2	-1	-1	0	10	x	x
CN(CC(=O)Nc1c(Cl)cccc1Cl)C(=O)CCc1nc2sc3c(c2c(=O)[nH]1)CCCC3	15	26	1	0	1	x	x
O=C1CC(c2ccc(Cl)cc2)Oc2ccc(Cl)cc21 (stereo unspecified)	-2	-3	2	0	23*	62*	33*
CC#CC[N+](C)(C)CCCCCCCC	-4	0	-2	0	1	x	x
Cc1cc(/C=N/n2cnnc2)c(C)n1-c1ccc(Cl)cc1	8	-1	-1	0	-2	x	x
CCC(=O)Nc1ccc2c(c1)C(=O)N(C)[C@H]1CC[C@@H](CC(=O)NCC3CC3)O[C@@H]1CO2	x	x	x	0	x	x	x
C[C@@H]1CN([C@H](C)CO)C(=O)c2cc(NC(=O)C3CCCCC3)ccc2O[C@@H](C)CCCCO[C@H]1CN(C)Cc1ccc(C(F)(F)F)cc1	x	x	x	0	x	x	x
O=c1cc(-c2ccncc2)oc2c1ccc1ccccc12	4	-11	-3	0	9	x	x
COc1cccc2[nH]c3ccccc3c(=O)c12	-1	-2	-4	x	-6	x	x
Cc1ccc(Cl)c(NC(=O)COC(=O)CNS(=O)(=O)/C=C/c2ccccc2)c1Cl	-3	6	-4	1	44*	3	6
Cn1cnnc1Sc1ccc(/C=C/C(=O)c2ccc(O)cc2)cc1[N+](=O)[O-]	6	6	-3	0	64*	87*	87*
C=C1C(=O)OC2CC1C(OC(C)=O)CC(C)=CCCC(C)=CCCC2(C)O (stereo unspecified)	-3	-6	3	x	61*	83*	66*
COC(=O)c1ccc(NC(=O)CCc2nnc3ccc(NCc4ccco4)nn23)cc1	1	-11	3	0	57*	14	14*
CC(=O)Nc1cccc2c1O[C@@H](CN(C)C(=O)NC(C)C)[C@@H](C)CN(C)C2=O	x	x	x	0	x	x	x
COc1ccc(/C=C2/CCC(CN3CCOCC3)C2=O)cc1 (stereo unspecified)	-1	0	4	0	69*	100*	107*
CN1CCN(CCCNC(=O)c2ccc(/C=C3\Sc4ccccc4N(Cc4ccccc4F)C3=O)cc2)CC1	-3	-1	0	x	33*	5	-6
CC(=O)Nc1ccc2c(c1)C(=O)N(C)C[C@H](C)[C@@H](CN(C)C)O2	x	x	x	0	x	x	x
COCc1cc(CNC(=O)C2CCC(=O)N(Cc3ccccc3OC)C2)[nH]n1 (stereo unspecified)	1	-4	2	0	24*	-1	-2

Bioassay records: PubChem BioAssay, several laboratories
